Laboratory results from ChEMBL document CHEMBL1687776, “Origin and molecular evolution of the determinant of methicillin resistance in staphylococci” (2010).
≈ marks a conversion by molar mass, not a printed value.

What was measured:
[1] = test system: Staphylococcus vitulinus; experiment: Antibacterial activity against methicillin-resistant mecA-positive Staphylococcus vitulinus SVMP03 by agar dilution method; format: functional; conditions: Mammaliicoccus vitulinus
Method in brief: (§1)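 MIC by agar dilution on Mueller-Hinton agar per CLSI guidance; resistance judged against CLSI breakpoints. Strains were animal or food isolates (type strains for S. sciuri subspecies), typed by hsp60 and/or sodA sequencing; mecA homologue carriage checked by PCR with degenerate primers. Agents tested: oxacillin, ampicillin, ceftizoxime, ceftriaxone, cefoxitin.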

[2] = test system: Staphylococcus vitulinus; experiment: Antibacterial activity against methicillin-resistant mecA-positive Staphylococcus vitulinus SVMP04 by agar dilution method; format: functional; conditions: Mammaliicoccus vitulinus; method in brief: as §1
[3] = test system: Staphylococcus vitulinus; experiment: Antibacterial activity against methicillin-resistant mecA-positive Staphylococcus vitulinus SVMP05 by agar dilution method; format: functional; conditions: Mammaliicoccus vitulinus; method in brief: as §1
[4] = test system: Staphylococcus vitulinus; experiment: Antibacterial activity against methicillin-resistant mecA-positive Staphylococcus vitulinus SVMP06 by agar dilution method; format: functional; conditions: Mammaliicoccus vitulinus; method in brief: as §1
[5] = test system: Staphylococcus vitulinus; experiment: Antibacterial activity against mecA-negative Staphylococcus vitulinus SVMN01 (ATCC 51145T) by agar dilution method; format: functional; conditions: Mammaliicoccus vitulinus
Method in brief: (§2)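 MIC by agar dilution on Mueller-Hinton agar following CLSI guidelines. Resistance was assigned using CLSI breakpoints. Agents tested were oxacillin, ampicillin, ceftizoxime, ceftriaxone and cefoxitin. Strains were from animal or food sources and identified by hsp60 and/or sodA sequencing. mecA absence was assessed by PCR with degenerate primers for mecA and its homologues.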

[6] = test system: Staphylococcus vitulinus; experiment: Antibacterial activity against mecA-negative Staphylococcus vitulinus SVMN02 by agar dilution method; format: functional; conditions: Mammaliicoccus vitulinus; method in brief: as §1
[7] = test system: Staphylococcus vitulinus; experiment: Antibacterial activity against mecA-negative Staphylococcus vitulinus SVMN03 by agar dilution method; format: functional; conditions: Mammaliicoccus vitulinus; method in brief: as §2
[8] = test system: Staphylococcus vitulinus; experiment: Antibacterial activity against mecA-negative Staphylococcus vitulinus SVMN04 by agar dilution method; format: functional; conditions: Mammaliicoccus vitulinus; method in brief: as §1
[9] = test system: Staphylococcus vitulinus; experiment: Antibacterial activity against mecA-negative Staphylococcus vitulinus SVMN05 by agar dilution method; format: functional; conditions: Mammaliicoccus vitulinus; method in brief: as §1
[10] = test system: Staphylococcus vitulinus; experiment: Antibacterial activity against mecA-negative Staphylococcus vitulinus SVMN06 by agar dilution method; format: functional; conditions: Mammaliicoccus vitulinus; method in brief: as §1
[11] = test system: Staphylococcus vitulinus; experiment: Antibacterial activity against mecA-negative Staphylococcus vitulinus SVMN07 by agar dilution method; format: functional; conditions: Mammaliicoccus vitulinus; method in brief: as §1
[12] = test system: Staphylococcus vitulinus; experiment: Antibacterial activity against mecA-negative Staphylococcus vitulinus SVMN08 by agar dilution method; format: functional; conditions: Mammaliicoccus vitulinus; method in brief: as §2
[13] = test system: Staphylococcus vitulinus; experiment: Antibacterial activity against mecA-negative Staphylococcus vitulinus SVMN09 by agar dilution method; format: functional; conditions: Mammaliicoccus vitulinus; method in brief: as §1
[14] = test system: Staphylococcus vitulinus; experiment: Antibacterial activity against mecA-negative Staphylococcus vitulinus SVMN10 by agar dilution method; format: functional; conditions: Mammaliicoccus vitulinus; method in brief: as §2
[15] = test system: Staphylococcus vitulinus; experiment: Antibacterial activity against mecA-negative Staphylococcus vitulinus SVMN11 by agar dilution method; format: functional; conditions: Mammaliicoccus vitulinus; method in brief: as §1
[16] = test system: Staphylococcus vitulinus; experiment: Antibacterial activity against mecA-negative Staphylococcus vitulinus SVMN12 by agar dilution method; format: functional; conditions: Mammaliicoccus vitulinus; method in brief: as §1
[17] = test system: Staphylococcus vitulinus; experiment: Antibacterial activity against mecA-negative Staphylococcus vitulinus SVMN13 by agar dilution method; format: functional; conditions: Mammaliicoccus vitulinus; method in brief: as §2
[18] = test system: Staphylococcus vitulinus; experiment: Antibacterial activity against mecA-negative Staphylococcus vitulinus SVMN14 by agar dilution method; format: functional; conditions: Mammaliicoccus vitulinus; method in brief: as §1
[19] = test system: Mammaliicoccus lentus; experiment: Antibacterial activity against mecA-negative Staphylococcus lentus ATCC 29070T by agar dilution method; format: functional; method in brief: as §2
[20] = test system: Staphylococcus fleurettii; experiment: Antibacterial activity against methicillin-resistant mecA-positive Staphylococcus fleurettii SFMP01(CCUG 43834T) by agar dilution method; format: functional; conditions: Mammaliicoccus fleurettii; method in brief: as §1
[21] = test system: Staphylococcus fleurettii; experiment: Antibacterial activity against methicillin-resistant mecA-positive Staphylococcus fleurettii SFMP02 by agar dilution method; format: functional; conditions: Mammaliicoccus fleurettii; method in brief: as §1
[22] = test system: Staphylococcus fleurettii; experiment: Antibacterial activity against methicillin-resistant mecA-positive Staphylococcus fleurettii SFMP03 by agar dilution method; format: functional; conditions: Mammaliicoccus fleurettii; method in brief: as §1
[23] = test system: Staphylococcus fleurettii; experiment: Antibacterial activity against methicillin-resistant mecA-positive Staphylococcus fleurettii SFMP04 by agar dilution method; format: functional; conditions: Mammaliicoccus fleurettii; method in brief: as §1
[24] = test system: Staphylococcus fleurettii; experiment: Antibacterial activity against methicillin-resistant mecA-positive Staphylococcus fleurettii SFMP05 by agar dilution method; format: functional; conditions: Mammaliicoccus fleurettii; method in brief: as §1
[25] = test system: Staphylococcus fleurettii; experiment: Antibacterial activity against methicillin-resistant mecA-positive Staphylococcus fleurettii SFMP06 by agar dilution method; format: functional; conditions: Mammaliicoccus fleurettii; method in brief: as §1
[26] = test system: Staphylococcus fleurettii; experiment: Antibacterial activity against methicillin-resistant mecA-positive Staphylococcus fleurettii SFMP07 by agar dilution method; format: functional; conditions: Mammaliicoccus fleurettii; method in brief: as §1
[27] = test system: Staphylococcus fleurettii; experiment: Antibacterial activity against methicillin-resistant mecA-positive Staphylococcus fleurettii SFMP08 by agar dilution method; format: functional; conditions: Mammaliicoccus fleurettii; method in brief: as §1
[28] = test system: Staphylococcus fleurettii; experiment: Antibacterial activity against mecA-negative Staphylococcus fleurettii SFMN01 by agar dilution method; format: functional; conditions: Mammaliicoccus fleurettii; method in brief: as §2
[29] = test system: Staphylococcus fleurettii; experiment: Antibacterial activity against mecA-negative Staphylococcus fleurettii SFMN02 by agar dilution method; format: functional; conditions: Mammaliicoccus fleurettii; method in brief: as §2
[30] = Antibacterial activity against methicillin-resistant mecA-positive Staphylococcus sciuri subsp. sciuri ATCC 29062T by agar dilution method; format: functional; conditions: Mammaliicoccus sciuri; method in brief: as §1
[31] = Antibacterial activity against methicillin-resistant mecA-positive Staphylococcus sciuri subsp. rodentium ATCC 700061T by agar dilution method; format: functional; conditions: Mammaliicoccus sciuri; method in brief: as §1
[32] = test system: Staphylococcus vitulinus; experiment: Antibacterial activity against methicillin-resistant mecA-positive Staphylococcus vitulinus SVMP01 by agar dilution method; format: functional; conditions: Mammaliicoccus vitulinus; method in brief: as §1
[33] = test system: Staphylococcus vitulinus; experiment: Antibacterial activity against methicillin-resistant mecA-positive Staphylococcus vitulinus SVMP02 by agar dilution method; format: functional; conditions: Mammaliicoccus vitulinus; method in brief: as §1
[34] = Antibacterial activity against mecA-positive Staphylococcus sciuri subsp. carnaticus ATCC 700058T by agar dilution method; conditions: Mammaliicoccus sciuri

| SMILES | MIC [1] | MIC [2] | MIC [3] | MIC [4] | MIC [5] | MIC [6] | MIC [7] | MIC [8] | MIC [9] | MIC [10] | MIC [11] | MIC [12] | MIC [13] | MIC [14] | MIC [15] | MIC [16] | MIC [17] | MIC [18] | MIC [19] | MIC [20] | other results |
| --- | --- | --- | --- | --- | --- | --- | --- | --- | --- | --- | --- | --- | --- | --- | --- | --- | --- | --- | --- | --- | --- |
| CC1(C)S[C@@H]2[C@H](NC(=O)[C@H](N)c3ccccc3)C(=O)N2[C@H]1C(=O)O [AMPICILLIN] | < 0.063 µg/mL | < 0.063 µg/mL | < 0.063 µg/mL | < 0.063 µg/mL | 0.125 µg/mL (≈ 0.358 µM) | < 0.063 µg/mL | < 0.063 µg/mL | < 0.063 µg/mL | < 0.063 µg/mL | < 0.063 µg/mL | < 0.063 µg/mL | < 0.063 µg/mL | < 0.063 µg/mL | < 0.063 µg/mL | 0.125 µg/mL (≈ 0.358 µM) | < 0.063 µg/mL | < 0.063 µg/mL | < 0.063 µg/mL | < 0.063 µg/mL | 1 µg/mL (≈ 2.86 µM) | MIC [21]: 1 µg/mL (≈ 2.86 µM); MIC [22]: 1 µg/mL (≈ 2.86 µM); MIC [23]: 1 µg/mL (≈ 2.86 µM); MIC [24]: 0.25 µg/mL (≈ 0.715 µM); MIC [25]: 1 µg/mL (≈ 2.86 µM); MIC [26]: 0.25 µg/mL (≈ 0.715 µM); MIC [27]: 1 µg/mL (≈ 2.86 µM); MIC [28]: 0.125 µg/mL (≈ 0.358 µM); MIC [29]: 0.125 µg/mL (≈ 0.358 µM); MIC [30]: 0.125 µg/mL (≈ 0.358 µM); MIC [31]: 0.125 µg/mL (≈ 0.358 µM); MIC [32]: < 0.063 µg/mL; MIC [33]: < 0.063 µg/mL; MIC [34]: 0.125 µg/mL (≈ 0.358 µM) |
| CO/N=C(\C(=O)N[C@@H]1C(=O)N2C(C(=O)O)=C(CSc3nc(=O)c(O)nn3C)CS[C@H]12)c1csc(N)n1 [CEFTRIAXONE] | 4 µg/mL (≈ 7.21 µM) | 2 µg/mL (≈ 3.61 µM) | 4 µg/mL (≈ 7.21 µM) | 2 µg/mL (≈ 3.61 µM) | 8 µg/mL (≈ 14.4 µM) | 4 µg/mL (≈ 7.21 µM) | 1 µg/mL (≈ 1.8 µM) | 2 µg/mL (≈ 3.61 µM) | 1 µg/mL (≈ 1.8 µM) | 4 µg/mL (≈ 7.21 µM) | 2 µg/mL (≈ 3.61 µM) | 0.25 µg/mL (≈ 0.451 µM) | 2 µg/mL (≈ 3.61 µM) | 1 µg/mL (≈ 1.8 µM) | 4 µg/mL (≈ 7.21 µM) | 1 µg/mL (≈ 1.8 µM) | 1 µg/mL (≈ 1.8 µM) | 2 µg/mL (≈ 3.61 µM) | 2 µg/mL (≈ 3.61 µM) | 16 µg/mL (≈ 28.9 µM) | MIC [21]: 16 µg/mL (≈ 28.9 µM); MIC [22]: 64 µg/mL (≈ 115 µM); MIC [23]: 64 µg/mL (≈ 115 µM); MIC [24]: 8 µg/mL (≈ 14.4 µM); MIC [25]: 32 µg/mL (≈ 57.7 µM); MIC [26]: 8 µg/mL (≈ 14.4 µM); MIC [27]: 16 µg/mL (≈ 28.9 µM); MIC [28]: 4 µg/mL (≈ 7.21 µM); MIC [29]: 4 µg/mL (≈ 7.21 µM); MIC [30]: 8 µg/mL (≈ 14.4 µM); MIC [31]: 8 µg/mL (≈ 14.4 µM); MIC [32]: 4 µg/mL (≈ 7.21 µM); MIC [33]: 2 µg/mL (≈ 3.61 µM); MIC [34]: 8 µg/mL (≈ 14.4 µM) |
| Cc1onc(-c2ccccc2)c1C(=O)N[C@@H]1C(=O)N2[C@@H]1SC(C)(C)[C@@H]2C(=O)O [OXACILLIN] | 0.5 µg/mL (≈ 1.25 µM) | 0.5 µg/mL (≈ 1.25 µM) | 0.5 µg/mL (≈ 1.25 µM) | 0.5 µg/mL (≈ 1.25 µM) | 0.5 µg/mL (≈ 1.25 µM) | 0.5 µg/mL (≈ 1.25 µM) | 0.5 µg/mL (≈ 1.25 µM) | 0.5 µg/mL (≈ 1.25 µM) | 0.25 µg/mL (≈ 0.623 µM) | 0.5 µg/mL (≈ 1.25 µM) | 0.5 µg/mL (≈ 1.25 µM) | 0.5 µg/mL (≈ 1.25 µM) | 0.5 µg/mL (≈ 1.25 µM) | 0.5 µg/mL (≈ 1.25 µM) | 0.5 µg/mL (≈ 1.25 µM) | 0.5 µg/mL (≈ 1.25 µM) | 0.5 µg/mL (≈ 1.25 µM) | 0.5 µg/mL (≈ 1.25 µM) | 0.5 µg/mL (≈ 1.25 µM) | 64 µg/mL (≈ 159 µM) | MIC [21]: 8 µg/mL (≈ 19.9 µM); MIC [22]: 128 µg/mL (≈ 319 µM); MIC [23]: 128 µg/mL (≈ 319 µM); MIC [24]: 32 µg/mL (≈ 79.7 µM); MIC [25]: 64 µg/mL (≈ 159 µM); MIC [26]: 8 µg/mL (≈ 19.9 µM); MIC [27]: 64 µg/mL (≈ 159 µM); MIC [28]: 0.5 µg/mL (≈ 1.25 µM); MIC [29]: 0.5 µg/mL (≈ 1.25 µM); MIC [30]: 0.5 µg/mL (≈ 1.25 µM); MIC [31]: 0.5 µg/mL (≈ 1.25 µM); MIC [32]: 0.5 µg/mL (≈ 1.25 µM); MIC [33]: 0.5 µg/mL (≈ 1.25 µM); MIC [34]: 1 µg/mL (≈ 2.49 µM) |
